Most compounds without a hit are left out; they make up all but 3.3% or so of the library.
PRMT1 FP inh: inhibitors of human PRMT1. Q99873. recombinant PRMT1, activity-based probe fluorescence polarization. inhibition, % at 2.79 µM. 370,000 tested, 1.3% active. AID 652257;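 active = inhibition above about 21% made by adding two undisclosed values, limit read from the data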
SIAE inh: human SIAE inhibition, primary screen; Q9HAT2; SIAE FP-Rh probe binding, fluorescence polarization; inhibition, % at 9.66 µM; 370,000 tested, 0.69% active; AID 1053197;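 active = inhibition above a cutoff: mean of compounds within the control limits plus 3 SD of those, cut at about 17% in these data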;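 note: 0% = plate median of compound wells and 100% = probe without SIAE protein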
Target sequence (Q9HAT2 whole entry, looked up): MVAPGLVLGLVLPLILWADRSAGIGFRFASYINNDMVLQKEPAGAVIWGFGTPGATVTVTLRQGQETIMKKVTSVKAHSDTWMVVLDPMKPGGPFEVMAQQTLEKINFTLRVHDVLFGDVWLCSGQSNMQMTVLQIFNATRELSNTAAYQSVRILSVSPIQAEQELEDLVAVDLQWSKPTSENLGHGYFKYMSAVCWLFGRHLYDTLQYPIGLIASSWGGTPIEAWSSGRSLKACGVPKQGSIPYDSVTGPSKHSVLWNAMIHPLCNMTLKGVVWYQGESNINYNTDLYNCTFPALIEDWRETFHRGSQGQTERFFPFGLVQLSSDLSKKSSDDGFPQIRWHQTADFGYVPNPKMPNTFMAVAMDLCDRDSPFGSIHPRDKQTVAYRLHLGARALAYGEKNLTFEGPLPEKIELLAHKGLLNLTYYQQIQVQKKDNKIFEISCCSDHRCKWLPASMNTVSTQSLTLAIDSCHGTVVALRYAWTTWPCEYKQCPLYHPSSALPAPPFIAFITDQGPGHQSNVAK
ABHD4 inh: inhibitors of mouse ABHD4. purified mABHD4, FP-Rh probe fluorescence polarization. 370,000 tested, 0.54% active. inhibition, % at 8.92 µM. AID 720543. Q8VD66;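 active = inhibition exceeding the mean over every tested compound plus 3 SD, cut at about 30% in these data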;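 note: 0% = plate median of compound wells and 100% = S159A mutant with DMSO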
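Test system: mouse ABHD4 enzyme, wild type. Reagent: FP-Rh fluorescent activity-based probe, added after compound pre-incubation. Timing: pre-incubation 45 min, probe exposure 60 min, at 25 °C. Technique: FP readout, ex 525 nm / em 598 nm. Benchmarks: high control S159A mutant with DMSO, low control median of compound wells.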
rCAG binder: binds r(CAG) RNA repeats | r(CAG) RNA repeat, TO-PRO-1 dye displacement fluorescence | inhibition, % at 3 µM | 370,000 tested, 1.3% active | AID 651821;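 active = inhibition above the plate cutoff, the mean of all test compounds on that plate plus 3 SD, cut at about 35% in these data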;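 note: 0% = DMSO alone and 100% = 100 µM mitoxantrone as full dye displacement; higher means more dye released from RNA so lower well fluorescence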
HTRA1 inh: HTRA1 (human) protease inhibition. 340,000 tested, 0.5% active. inhibition, % at 5.96 µM. recombinant HTRA1, FP-rhodamine activity-based probe, fluorescence polarization; in the data active = inhibition above about 36%;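 note: 0% = enzyme with DMSO and 100% = wells lacking enzyme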
rCAG bind conf: r(CAG) RNA repeat binding, confirmation. shares compounds with rCAG binder. TO-PRO-1 dye displacement fluorescence. inhibition, % at 3 µM. 4,300 tested, 70% active. AID 652065;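 active = inhibition above a per-plate cutoff, the mean inhibition of sample wells plus 3 SD, cut at about 35% in these data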;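 note: loss of TO-PRO-1 fluorescence as compound displaces dye from 1x1 AA loop RNA; 0% = DMSO only wells and 100% = 100 µM mitoxantrone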
DNA CAG counter: disrupts DNA CAG TO-PRO-1 complex, flagging rCAG hits. AID 652068. 4,300 tested, 94% active. shares compounds with rCAG binder. inhibition, % at 3 µM. d(CAG) DNA oligo TO-PRO-1 dye displacement, fluorescence;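 active = inhibition above its plate's cutoff, the mean test-well inhibition plus 3 SD, cut at about 4.8% in these data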;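 note: 0% = DNA dye mix with DMSO and 100% = 100 µM mitoxantrone; hits displace the dye from DNA and so lower well fluorescence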
dCAG dye DR: counter-screen for rCAG binders: inhibitors of DNA CAG TO-PRO-1 complex; shares compounds with rCAG binder; DNA CAG/GTC duplex TO-PRO-1 dye displacement fluorescence; IC50, µM; 250 tested, 20% active; AID 686960; in the data active = IC50 below about 10 µM
An asterisk follows results filed as active; i = inactive; . = not tested or not shown.

SMILES	PRMT1 FP inh	SIAE inh	ABHD4 inh	rCAG binder	HTRA1 inh	rCAG bind conf	DNA CAG counter	others
Cc1cc(NS(=O)(=O)c2ccc(NC(=O)/C=C/c3ccccc3Cl)cc2)no1	-0.1	-31.9	-48.5	71.0*	-45.1	56.3*	22.5*
CCc1nnc(NS(=O)(=O)c2ccc(N/C=C\C(=O)c3ccc(F)cc3)cc2)s1	2.7	-6.5	4.5	48.5*	-12.2	61.2*	23.0*
COC(=O)c1ccc(CSc2nc3ccc(Cl)cc3[nH]2)o1	3.1	-1.7	-9.2	3.1	1.6	.	.
O=C(c1cc(Br)c(Br)s1)N1CCN(C/C=C/c2ccccc2)CC1	-0.3	-1.4	3.4	35.7*	-31.5	2.9	3.1
COc1cccc(NC(=O)Nc2nc3ncccn3c2-c2ccc(C(F)(F)F)cc2)c1	-4.2	-0.2	13.0	1.1	.	.	.
COc1ccc(OC)c(-c2cc(C(=O)NCc3ccc(Cl)cc3)no2)c1	-5.1	2.6	-5.4	-0.6	5.6	.	.
CNC(=O)C1CC(=O)N(CCc2ccccc2)C(=Nc2ccc(OC)cc2)S1 (stereo unspecified)	5.6	-0.5	-1.8	-3.0	-2.5	.	.
CC(C)CCNc1nc2ccccc2nc1NS(=O)(=O)c1cccs1	2.2	-3.9	2.2	55.8*	-1.4	33.1	5.5*
C=CCSc1nnc(NC(=O)CSc2nc(CCC)cc(=O)[nH]2)s1	-1.9	4.9	-2.1	14.6	-3.8	.	.
C[C@H]1COc2cc(N3CCCC3)ccc2S(=O)(=O)N1C	-0.1	7.0	6.9	-0.1	.	.	.
Cc1ccc(C)c(NC(=O)c2ccccc2NS(=O)(=O)c2cc([N+](=O)[O-])ccc2C)c1	3.1	-8.8	-7.0	39.8*	-7.7	76.9*	42.9*
CNc1nc(NCc2ccccc2)c2ccccc2n1	-0.6	-2.9	-1.1	14.2	0.5	.	.
COc1ccc(-c2nn(-c3ccccc3)cc2C(=O)NC(=S)NNC(=O)c2ccncc2)cc1	-0.8	4.0	-2.0	56.0*	6.9	55.5*	20.3*
O=[N+]([O-])c1cc(-c2nnc(N3CCOCC3)c3ccccc23)ccc1N1CCOCC1	-3.1	0.8	-1.0	89.8*	2.1	1.1	2.0
Cc1ccc(S(=O)(=O)N2[C@H](CC(=O)c3ccc(Cl)c(Cl)c3)OC[C@@H]2C)cc1	-4.1	-4.8	-11.4	4.0	.	.	.
COC(=O)[C@]12C[C@H](CC(=O)NCCC(C)C)C(=O)N(CCc3ccc(OC)c(OC)c3)C1=C[C@H](COCc1ccccc1)O[C@@H]2C	-2.8	-2.8	-0.6	1.1	.	.	.
Cc1ccc(-c2nc3ccc(Cl)cn3c2Cc2cccc(F)c2)cc1	-0.6	-0.8	-17.1	38.3*	.	2.8	2.7
COC(=O)C1=C(C)N(C)C(=NCc2cc(OC)c(OC)c(OC)c2)NC1c1ccc(Cl)cc1 (stereo unspecified)	-4.0	-5.3	-10.7	8.9	.	.	.
Oc1ccc(N=Nc2ccc(Br)cc2)c(O)c1	-2.4	-3.3	-0.7	8.8	11.1	.	.
NC1=NC(=O)/C(=C\c2ccc(-c3ccc(Cl)cc3)o2)S1	1.7	-10.6	-12.1	47.8*	-13.2	22.1	8.6*
O=C(CC(CC(=O)c1ccc(Cl)cc1)c1ccccc1C(=O)O)c1ccc(Cl)cc1	1.7	5.2	-8.4	42.3*	-7.2	53.8*	12.6*
CCC1(CC)SCCNC1=O	-3.4	-11.2	-8.0	0.8	-0.2	.	.
S=C(Nc1cccc(Br)c1)OC1CCC12CCC(c1ccccc1)CC2 (stereo unspecified)	-3.7	-8.7	-3.7	1.8	.	.	.
Cc1cc(Nc2cccc(Cl)c2)nc(-c2ccccc2O)n1	2.7	-21.8	-32.4	36.4*	-17.0	23.8	10.0*
